This note sets out measurements from ChEMBL document CHEMBL1667759, “Molecular modeling study and synthesis of quinazolinone-arylpiperazine derivatives as α1-adrenoreceptor antagonists” (Eur J Med Chem, 2011).

Usually inhibition in vivo stands for the drop in the measured response relative to a control, in per cent. As a reminder, the IC50 is the concentration that inhibits the measured activity by half.

Structures are written as SMILES. Counter-ions that a name gives are not always drawn.

Common to all, as to type: functional
Test [1] relates to Felis catus. Nature of the test: Hypotensive activity in normotensive cat assessed as reduction in diastolic blood pressure at 500 mg/kg, iv. The settings on record: Artery. The method in brief: (§1)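 Male cats (2e3 kg), acclimatized 7 days at 22 °C with 12 h light/dark cycle; groups of six. Single 500 mg/kg dose injected via femoral vein, flushed with 1 mL saline. Systolic and diastolic pressure recorded with mercury manometer on smoked kymograph; mean ± SD and % change versus control, significance by one-way ANOVA at P < 0.05. Experiments run 8–10 a.m.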

The subject of test [2] is Felis catus. Kind of test: Hypotensive activity in normotensive cat assessed as reduction in systolic blood pressure at 500 mg/kg, iv. The settings on record: Artery. The method in brief:
as §1

The species named for test [3] is Rattus norvegicus. Kind of test: Vasodilatory activity in Wistar rat aortic rings without endothelium assessed as reduction in norepinephrine hydrochloride-induced vasoconstriction. The conditions noted are these: Wister, Aorta. The essentials:
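Thoracic aortic rings from male Wister rats (250e350 g), killed by cervical dislocation and bleeding after light ether anaesthesia. Contraction to norepinephrine hydrochloride (10^-6 M) measured before and after increasing compound concentrations; compounds dissolved in DMSO (0.01 M stock), with DMSO-alone controls. IC50 = concentration giving 50% reduction of maximal NE contracture, derived by best-fit line.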

Take `COc1ccccc1N1CCN(Cc2nc3ccccc3c(=O)[nH]2)CC1`: the inhibition in vivo at 500 mg/kg was found to be 21.7% in test [1] and 23.7% in test [2]. In addition, in test [3], the IC50 was 303 µM.
On to `CCOC(=O)c1nc2cc(OC)c(OC)cc2c(=O)n1NC(=O)CN1CCN(c2ccccc2OC)CC1`, for which the inhibition in vivo at 500 mg/kg in test [1] turned out to be 4.02%; in test [2] it was 2.22%.
Turning to `CCOC(=O)c1nc2cc(OC)c(OC)cc2c(=O)n1NC(=O)CCN1CCN(c2ccccc2OC)CC1`, the inhibition in vivo at 500 mg/kg in test [1] came out at 13.9%; in test [2], 12.4%. The IC50 in test [3] was determined as 400 µM.
Consider `COc1ccccc1N1CCN(CC(=O)Nn2c(C)nc3ccccc3c2=O)CC1`, for which the inhibition in vivo at 500 mg/kg in test [1] and in test [2] was 0% throughout.
As for `COc1cc2nc(C)n(NC(=O)CN3CCN(c4ccccc4OC)CC3)c(=O)c2cc1OC`, the values for the inhibition in vivo at 500 mg/kg in test [1] and in test [2] were 2.78% and 3.13%, respectively.
The matching figures for `COc1cc2nc(C)n(NC(=O)CCN3CCN(c4ccccc4)CC3)c(=O)c2cc1OC`: 13.9% and 15.6%.
With `COc1cc2nc(C)n(NC(=O)CCN3CCN(c4ccccc4OC)CC3)c(=O)c2cc1OC`, the inhibition in vivo at 500 mg/kg came out at 40% in test [1] and 42.2% in test [2]. Besides, in test [3], the IC50 worked out at 201 µM.
On to `COc1cc2nc(C)n(NC(=O)CCN3CCN(c4ccc([N+](=O)[O-])cc4)CC3)c(=O)c2cc1OC`, for which the inhibition in vivo at 500 mg/kg is 6.82% in test [1] and 5% in test [2].
As to `COc1cc2nc(C)n(NC(=O)CCN3CCN(C(=O)c4ccco4)CC3)c(=O)c2cc1OC`, the inhibition in vivo at 500 mg/kg turned out to be 11.1% in test [1] and 9.38% in test [2].
In the case of `COc1cc2nc(N3CCN(C(=O)c4ccco4)CC3)nc(N)c2cc1OC` [PRAZOSIN HYDROCHLORIDE], the inhibition in vivo at 500 mg/kg in test [1] and in test [2] was 29% throughout. For the same molecule, the IC50 in test [3] was determined as 487 µM.
